Key:
[1] = system: Radical scavenging activity; assay: Antioxidant activity assessed as DPPH radical scavenging activity at 1 mM after 5 mins by ESR spectrometric analysis; type: functional
Summary of the method: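 Reaction mixtures held DPPH and test compound, each at 1.0 mM, both made up in acetonitrile. A control lacked compound. ESR signal was recorded 5 min after mixing at 9.81 GHz with 20 mW microwave power, 0.95 G modulation amplitude and 59 db receiver gain. Values are given as % DPPH scavenging.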

[2] = Antioxidant activity assessed as hydroxyl radical scavenging activity at 4 mM after 5 mins by ESR spectrometric analysis; type: functional
Summary of the method: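 Hydroxyl radicals came from a non-catalytic Fenton-type system: DMF, NaOH (3 mM), DMPO spin trap (30 mM final) and 30% H2O2, with compound at 4 mM final. The DMPO-OH adduct was read by X-band ESR (9.7 GHz) at room temperature 5 min after mixing. A control without antioxidant was included. Values are given as % scavenging.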

[3] = Antioxidant activity assessed as inhibition of AAPH-induced peroxyl radical formation at 0.3 to 2 uM preincubated for 15 mins followed by AAPH addition measured every 1 min for 120 mins by ORAC-FL assay relative to trolox; type: functional
Summary of the method: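 Fluorescein (70 nM final) and compound (0.3–2 µM, in methanol) were mixed in 75 mM sodium phosphate pH 7.4 and pre-incubated 15 min at 37 °C. AAPH (18 mM final) was then added. Fluorescence (ex 485, em 528 nm) was read every minute for 120 min. Net AUC was taken after subtracting a methanol blank and expressed relative to trolox. Triplicates, at least three independent assays.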

[4] = Antioxidant activity assessed as superoxide radical scavenging activity at 30 uM by cyclic voltammetric analysis; type: functional
Summary of the method: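 Cyclic voltammetry was run at room temperature with a three-electrode cell in DMSO, with compound at 30 µM final. Scavenging (%) was calculated as [(Ipc blank − Ipc aox)/Ipc blank] × 100 from the cathodic peak current without and with compound. Three replicates; significance was set at p < 0.05.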

[5] = system: Radical scavenging activity; assay: Antioxidant activity assessed as DPPH radical scavenging activity measured at 5 mins by ESR spectrometric analysis
[6] = Antioxidant activity assessed as inhibition of AAPH-induced peroxyl radical formation by ORAC-FL assay relative to trolox; type: functional
Summary of the method: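 Peroxyl scavenging in 75 mM sodium phosphate buffer pH 7.4 with fluorescein (70 nM final), using test compounds in methanol from 0.3 to 2 units. The mix was pre-incubated 15 min at 37 °C, then AAPH (18 mM final) was added. Fluorescence (ex 485, em 528 nm) was read every 1 min for 120 min. Net AUC was taken against a methanol blank and expressed relative to trolox standards. Triplicates, ≥3 independent runs.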

Cc1ccc2oc(=O)c(-c3ccccc3O)cc2c1
Activity [1]: 10.6% | Activity [2]: 100% | fold change (FC) [3]: 8.4 | Activity [4]: 25%

Cc1ccc(-c2cc3cccc(O)c3oc2=O)cc1
Activity [1]: 28.6% | Activity [2]: 16% | fold change (FC) [3]: 6.3 | Activity [4]: 17.4%

Cc1cccc2cc(-c3ccc(O)c(O)c3)c(=O)oc12
Activity [1]: 66.7% | Activity [2]: 100% | fold change (FC) [3]: 5.7 | Activity [4]: 77.3%

O=c1c(O)c(-c2ccc(O)c(O)c2)oc2cc(O)cc(O)c12
Activity [5]: 20% | fold change (FC) [6]: 7.28

Cc1cccc2cc(-c3cc(O)cc(O)c3)c(=O)oc12
Activity [1]: 11.2% | Activity [2]: 75% | fold change (FC) [3]: 5.5 | Activity [4]: 22.6%

Cc1ccc2oc(=O)c(-c3ccc(O)c(O)c3)cc2c1
Activity [1]: 28.3% | Activity [2]: 6.05% | fold change (FC) [3]: 5.3 | Activity [4]: 28.9%

Cc1ccc2oc(=O)c(-c3cccc(O)c3)cc2c1
Activity [1]: 3.4% | Activity [2]: 5.2% | fold change (FC) [3]: 6.7 | Activity [4]: 17.5%

Cc1ccc2oc(=O)c(-c3ccc(O)cc3)cc2c1
Activity [1]: 27.7% | Activity [2]: 100% | fold change (FC) [3]: 6.1 | Activity [4]: 17.4%

Cc1cccc2cc(-c3cc(O)c(O)c(O)c3)c(=O)oc12
Activity [1]: 100% | Activity [2]: 100% | fold change (FC) [3]: 5.3 | Activity [4]: 76.5%

Oc1cc(O)c2c(c1)OC(c1ccc(O)c(O)c1)C(O)C2 (stereo not given)
Activity [5]: 44.5% | fold change (FC) [6]: 6.76

O=c1oc2c(O)cccc2cc1-c1ccc(O)cc1
Activity [1]: 65.9% | Activity [2]: 100% | fold change (FC) [3]: 13.5 | Activity [4]: 71.5%

Reference: ChEMBL document CHEMBL2396589, “Remarkable antioxidant properties of a series of hydroxy-3-arylcoumarins” (Bioorg Med Chem, 2013)
